We go through 28 compounds from ChEMBL document CHEMBL1687878, “Synthesis and biological evaluation of substituted (thieno[2,3-d]pyrimidin-4-ylthio)carboxylic acids as inhibitors of human protein kinase CK2” (Eur J Med Chem, 2011).

In assay [1] the target is Casein kinase II (Homo sapiens, UniProt P19784+P67870+P68400). Put plainly: Inhibition of recombinant human CK2 activity assessed as [gamma-32P]ATP incorporation into substrate peptide after 20 mins in presence of 50 uM ATP. The class given is protein-complex assay. The procedure, abridged:
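Radiometric assay with 10 units of recombinant human CK2 in 20 mM Tris-HCl pH 7.5, 50 mM KCl, 10 mM MgCl2. It used 50 µM ATP plus γ-32P ATP (specific activity 100 µCi/µM) and serially diluted inhibitor, run 20 min at 30 °C. The reaction was stopped with 10% phosphoric acid, spotted on phosphocellulose paper, washed with 1% phosphoric acid and Cherenkov-counted. Percent inhibition was taken relative to the DMSO no-inhibitor control, and IC50 was derived from the dilution series.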

The target of assay [2] is Fibroblast growth factor receptor 1 (Homo sapiens) (UniProt P11362). Nature of the assay: Inhibition of recombinant human FGFR1 kinase assessed as residual activity at 10 uM in presence of 100 uM ATP. The gist of the method:
(§1)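 Inhibitor was tested at 10 µM with a final ATP of 100 µM. Residual activity is expressed as a percentage of the control without inhibitor.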

For assay [3], the target named is Hepatocyte growth factor receptor (Homo sapiens) (UniProt P08581). Put plainly: Inhibition of recombinant human Met kinase assessed as residual activity at 10 uM in presence of 100 uM ATP. The gist of the method: as §1
Assay [4] has as its target T1, Aurora kinase A (Homo sapiens) (UniProt O14965).
T1 sequence (whole entry): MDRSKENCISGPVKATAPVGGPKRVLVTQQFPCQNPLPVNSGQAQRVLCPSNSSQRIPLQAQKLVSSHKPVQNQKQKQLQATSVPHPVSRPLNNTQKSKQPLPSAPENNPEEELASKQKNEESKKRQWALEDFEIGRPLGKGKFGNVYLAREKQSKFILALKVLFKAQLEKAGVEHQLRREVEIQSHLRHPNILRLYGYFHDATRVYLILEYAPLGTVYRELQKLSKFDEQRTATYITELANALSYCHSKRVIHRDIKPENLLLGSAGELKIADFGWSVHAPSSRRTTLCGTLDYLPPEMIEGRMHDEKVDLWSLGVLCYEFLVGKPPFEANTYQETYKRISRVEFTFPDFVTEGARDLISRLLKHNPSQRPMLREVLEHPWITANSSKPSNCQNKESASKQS
Put plainly: Inhibition of recombinant human Aurora A kinase assessed as residual activity at 10 uM in presence of 100 uM ATP. The procedure, abridged:
as §1

Assay [5] concerns the target T2, Mitogen-activated protein kinase kinase kinase 5 (Homo sapiens) (UniProt Q99683).
T2 sequence (whole entry): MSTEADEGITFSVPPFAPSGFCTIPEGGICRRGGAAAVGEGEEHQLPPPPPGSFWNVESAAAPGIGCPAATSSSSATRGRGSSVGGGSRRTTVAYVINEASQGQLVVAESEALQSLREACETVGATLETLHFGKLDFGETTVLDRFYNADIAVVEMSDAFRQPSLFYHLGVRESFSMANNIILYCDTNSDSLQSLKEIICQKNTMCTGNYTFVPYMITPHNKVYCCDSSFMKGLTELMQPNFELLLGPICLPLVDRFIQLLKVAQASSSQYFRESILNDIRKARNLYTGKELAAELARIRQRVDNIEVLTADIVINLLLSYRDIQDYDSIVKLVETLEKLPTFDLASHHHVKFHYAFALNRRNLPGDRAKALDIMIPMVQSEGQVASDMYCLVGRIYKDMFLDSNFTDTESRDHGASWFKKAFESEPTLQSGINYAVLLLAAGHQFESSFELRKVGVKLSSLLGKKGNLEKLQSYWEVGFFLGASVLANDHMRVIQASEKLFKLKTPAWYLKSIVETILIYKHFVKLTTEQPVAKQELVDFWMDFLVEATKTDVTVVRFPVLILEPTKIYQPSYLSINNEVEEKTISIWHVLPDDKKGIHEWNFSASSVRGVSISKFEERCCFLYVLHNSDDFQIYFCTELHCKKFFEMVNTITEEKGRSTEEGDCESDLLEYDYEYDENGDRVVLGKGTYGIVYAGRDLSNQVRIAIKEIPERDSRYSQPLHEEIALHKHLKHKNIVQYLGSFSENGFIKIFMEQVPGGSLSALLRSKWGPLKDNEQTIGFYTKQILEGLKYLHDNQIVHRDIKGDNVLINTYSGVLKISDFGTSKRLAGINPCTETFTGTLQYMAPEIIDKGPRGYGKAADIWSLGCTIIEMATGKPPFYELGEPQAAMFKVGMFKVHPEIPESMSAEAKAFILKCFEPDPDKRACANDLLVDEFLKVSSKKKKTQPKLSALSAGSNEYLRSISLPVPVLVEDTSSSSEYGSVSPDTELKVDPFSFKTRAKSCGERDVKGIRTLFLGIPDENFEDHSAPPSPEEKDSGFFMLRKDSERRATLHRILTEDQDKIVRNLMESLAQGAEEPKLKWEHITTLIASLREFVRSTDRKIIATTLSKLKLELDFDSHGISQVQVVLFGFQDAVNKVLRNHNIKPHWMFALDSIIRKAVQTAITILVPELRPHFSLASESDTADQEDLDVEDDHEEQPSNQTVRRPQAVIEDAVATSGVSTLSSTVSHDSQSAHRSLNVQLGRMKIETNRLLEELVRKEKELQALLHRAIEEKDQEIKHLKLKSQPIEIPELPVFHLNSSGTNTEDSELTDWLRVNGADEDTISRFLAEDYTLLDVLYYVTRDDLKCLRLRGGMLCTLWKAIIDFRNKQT
Put plainly: Inhibition of recombinant human Ask1 kinase assessed as residual activity at 10 uM in presence of 100 uM ATP. The gist of the method: as §1

The target in assay [6] is Angiopoietin-1 receptor (Homo sapiens) (UniProt Q02763). Put plainly: Inhibition of recombinant human Tie2 kinase assessed as residual activity at 10 uM in presence of 100 uM ATP. The procedure, abridged:
as §1

For assay [7], the target named is Rho-associated protein kinase 1 (Homo sapiens) (UniProt Q13464). Put plainly: Inhibition of recombinant human Rock1 kinase assessed as residual activity at 10 uM in presence of 100 uM ATP. The gist of the method:
as §1

For assay [8], the target named is Mitogen-activated protein kinase 10 (Homo sapiens) (UniProt P53779). Nature of the assay: Inhibition of recombinant human Jnk3 kinase assessed as residual activity at 10 uM in presence of 100 uM ATP. The procedure, abridged:
as §1

Assay [9] concerns the target Casein kinase II (Homo sapiens) (UniProt P67870+P68400+P19784). Nature of the assay: Inhibition of recombinant human CK2 kinase assessed as residual activity at 10 uM in presence of 100 uM ATP. It is filed as protein-complex assay. The procedure, abridged:
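CK2 residual activity was measured with 10 µM inhibitor and a final ATP of 100 µM. It is expressed as a percentage of the no-inhibitor control.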

Assay [10] in a line: Competitive inhibition of recombinant human CK2 activity by Lineweaver-Burk plot analysis.

The structures appear in SMILES notation.

Chain of Casein kinase II (P67870 whole entry): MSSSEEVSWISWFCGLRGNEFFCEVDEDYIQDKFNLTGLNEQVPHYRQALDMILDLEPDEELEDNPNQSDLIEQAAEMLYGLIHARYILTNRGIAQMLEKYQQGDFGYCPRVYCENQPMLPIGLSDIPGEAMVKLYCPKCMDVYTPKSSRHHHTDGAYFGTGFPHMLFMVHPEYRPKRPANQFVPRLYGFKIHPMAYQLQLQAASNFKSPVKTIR
Chain of Casein kinase II (P68400 whole entry): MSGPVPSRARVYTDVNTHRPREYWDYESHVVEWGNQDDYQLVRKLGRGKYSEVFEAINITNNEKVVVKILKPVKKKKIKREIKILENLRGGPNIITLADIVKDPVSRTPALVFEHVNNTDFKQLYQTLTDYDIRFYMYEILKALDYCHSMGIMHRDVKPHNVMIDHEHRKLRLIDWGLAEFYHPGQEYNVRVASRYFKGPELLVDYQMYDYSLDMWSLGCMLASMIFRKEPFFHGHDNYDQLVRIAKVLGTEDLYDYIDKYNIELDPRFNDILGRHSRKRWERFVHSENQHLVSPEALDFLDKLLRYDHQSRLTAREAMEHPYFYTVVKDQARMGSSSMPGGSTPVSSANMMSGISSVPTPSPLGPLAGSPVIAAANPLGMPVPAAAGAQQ
Chain of Casein kinase II (P19784 whole entry): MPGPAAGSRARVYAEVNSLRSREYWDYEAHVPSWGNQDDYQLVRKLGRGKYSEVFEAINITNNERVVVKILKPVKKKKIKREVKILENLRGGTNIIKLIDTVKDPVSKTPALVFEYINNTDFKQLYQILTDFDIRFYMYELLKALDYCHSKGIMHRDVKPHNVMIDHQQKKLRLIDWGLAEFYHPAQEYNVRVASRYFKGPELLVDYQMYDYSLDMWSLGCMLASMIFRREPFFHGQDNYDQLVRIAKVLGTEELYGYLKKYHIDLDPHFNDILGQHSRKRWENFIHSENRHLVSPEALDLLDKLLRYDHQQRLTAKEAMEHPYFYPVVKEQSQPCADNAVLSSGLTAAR
Chain of Fibroblast growth factor receptor 1 (Homo sapiens) (P11362 22-822 limits assumed): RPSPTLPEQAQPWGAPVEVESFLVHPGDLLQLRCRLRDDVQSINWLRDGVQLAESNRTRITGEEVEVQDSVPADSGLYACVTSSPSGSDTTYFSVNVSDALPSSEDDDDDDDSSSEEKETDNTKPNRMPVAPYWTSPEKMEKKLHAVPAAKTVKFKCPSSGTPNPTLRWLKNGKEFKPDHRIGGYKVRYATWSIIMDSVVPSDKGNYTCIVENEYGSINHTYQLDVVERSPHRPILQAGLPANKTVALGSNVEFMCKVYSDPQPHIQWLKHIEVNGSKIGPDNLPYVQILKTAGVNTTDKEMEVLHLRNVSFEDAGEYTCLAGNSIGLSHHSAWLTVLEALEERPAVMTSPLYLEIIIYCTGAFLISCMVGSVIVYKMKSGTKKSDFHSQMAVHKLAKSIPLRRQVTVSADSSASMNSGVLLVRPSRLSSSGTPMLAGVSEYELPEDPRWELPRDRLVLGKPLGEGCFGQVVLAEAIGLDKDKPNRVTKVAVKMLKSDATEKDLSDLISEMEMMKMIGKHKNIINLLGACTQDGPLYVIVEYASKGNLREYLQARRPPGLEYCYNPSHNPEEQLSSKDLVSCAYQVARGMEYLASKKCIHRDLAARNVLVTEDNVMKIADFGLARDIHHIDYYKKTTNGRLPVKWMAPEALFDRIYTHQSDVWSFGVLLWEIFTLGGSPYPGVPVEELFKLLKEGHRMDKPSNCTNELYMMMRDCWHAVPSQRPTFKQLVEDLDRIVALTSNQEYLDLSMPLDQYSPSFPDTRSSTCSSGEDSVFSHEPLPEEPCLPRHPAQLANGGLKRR
Chain of Angiopoietin-1 receptor (Homo sapiens) (Q02763 whole entry): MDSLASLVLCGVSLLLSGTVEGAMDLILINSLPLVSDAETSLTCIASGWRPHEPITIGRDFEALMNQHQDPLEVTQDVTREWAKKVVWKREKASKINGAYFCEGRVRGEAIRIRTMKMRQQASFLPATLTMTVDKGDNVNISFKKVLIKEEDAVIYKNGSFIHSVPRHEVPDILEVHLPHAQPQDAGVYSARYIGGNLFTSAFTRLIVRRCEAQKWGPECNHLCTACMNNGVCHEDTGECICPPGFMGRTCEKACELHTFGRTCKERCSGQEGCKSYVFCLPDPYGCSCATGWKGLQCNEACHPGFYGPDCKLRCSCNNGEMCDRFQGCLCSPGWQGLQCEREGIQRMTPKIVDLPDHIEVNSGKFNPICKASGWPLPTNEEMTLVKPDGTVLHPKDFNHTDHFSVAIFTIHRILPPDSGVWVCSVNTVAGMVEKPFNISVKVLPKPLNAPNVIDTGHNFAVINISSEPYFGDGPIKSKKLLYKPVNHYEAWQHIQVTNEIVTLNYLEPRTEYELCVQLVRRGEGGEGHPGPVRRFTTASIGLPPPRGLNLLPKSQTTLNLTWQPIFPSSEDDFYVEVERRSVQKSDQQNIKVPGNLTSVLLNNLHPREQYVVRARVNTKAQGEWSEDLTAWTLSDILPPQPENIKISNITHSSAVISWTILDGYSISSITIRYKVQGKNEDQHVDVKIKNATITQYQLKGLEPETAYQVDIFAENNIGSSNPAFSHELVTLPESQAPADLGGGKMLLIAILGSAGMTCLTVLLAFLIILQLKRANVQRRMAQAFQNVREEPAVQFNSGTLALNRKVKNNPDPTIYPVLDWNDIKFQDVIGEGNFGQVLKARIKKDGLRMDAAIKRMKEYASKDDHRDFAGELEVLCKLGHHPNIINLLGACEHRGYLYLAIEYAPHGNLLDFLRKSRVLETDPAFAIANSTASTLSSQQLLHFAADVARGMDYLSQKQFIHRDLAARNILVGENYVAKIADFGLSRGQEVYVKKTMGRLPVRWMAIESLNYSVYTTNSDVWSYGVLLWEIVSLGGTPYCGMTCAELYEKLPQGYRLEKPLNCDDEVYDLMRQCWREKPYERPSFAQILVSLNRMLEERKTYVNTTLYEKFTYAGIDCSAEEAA
Chain of Rho-associated protein kinase 1 (Homo sapiens) (Q13464 2-1354 limits assumed): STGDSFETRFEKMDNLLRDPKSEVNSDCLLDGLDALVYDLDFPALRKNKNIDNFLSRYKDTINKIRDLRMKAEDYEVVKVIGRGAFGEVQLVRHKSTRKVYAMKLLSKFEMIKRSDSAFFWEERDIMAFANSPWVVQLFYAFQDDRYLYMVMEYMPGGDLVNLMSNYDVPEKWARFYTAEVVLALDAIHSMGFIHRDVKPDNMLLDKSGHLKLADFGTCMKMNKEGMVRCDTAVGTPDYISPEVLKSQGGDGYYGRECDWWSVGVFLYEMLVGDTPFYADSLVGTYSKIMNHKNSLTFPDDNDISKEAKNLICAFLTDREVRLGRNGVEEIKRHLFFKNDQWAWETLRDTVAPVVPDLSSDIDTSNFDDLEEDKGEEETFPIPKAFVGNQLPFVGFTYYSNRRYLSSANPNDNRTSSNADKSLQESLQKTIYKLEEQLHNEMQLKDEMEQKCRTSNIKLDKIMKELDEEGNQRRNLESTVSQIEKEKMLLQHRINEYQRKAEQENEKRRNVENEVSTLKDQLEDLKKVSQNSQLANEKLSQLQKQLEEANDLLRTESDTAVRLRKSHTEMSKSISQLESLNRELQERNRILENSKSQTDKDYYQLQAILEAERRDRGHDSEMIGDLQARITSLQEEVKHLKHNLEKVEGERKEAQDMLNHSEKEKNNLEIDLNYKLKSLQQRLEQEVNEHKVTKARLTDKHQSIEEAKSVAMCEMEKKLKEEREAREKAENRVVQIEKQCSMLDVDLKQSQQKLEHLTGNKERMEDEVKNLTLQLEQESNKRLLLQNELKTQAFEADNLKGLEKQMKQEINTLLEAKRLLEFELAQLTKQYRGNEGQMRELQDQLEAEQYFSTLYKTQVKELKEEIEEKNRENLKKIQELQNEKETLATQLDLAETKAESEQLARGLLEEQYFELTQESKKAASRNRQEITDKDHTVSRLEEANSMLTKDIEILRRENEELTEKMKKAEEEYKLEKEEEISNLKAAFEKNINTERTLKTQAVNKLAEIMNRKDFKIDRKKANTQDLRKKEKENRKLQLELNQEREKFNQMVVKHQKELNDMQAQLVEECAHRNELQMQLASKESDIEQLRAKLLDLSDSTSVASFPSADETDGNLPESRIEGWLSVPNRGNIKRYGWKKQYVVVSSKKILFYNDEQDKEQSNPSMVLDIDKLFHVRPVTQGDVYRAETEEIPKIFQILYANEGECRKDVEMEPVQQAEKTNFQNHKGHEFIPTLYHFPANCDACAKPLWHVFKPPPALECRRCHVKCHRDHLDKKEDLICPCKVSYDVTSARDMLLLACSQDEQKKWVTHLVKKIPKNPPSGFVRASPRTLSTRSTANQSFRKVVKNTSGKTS
Chain of Mitogen-activated protein kinase 10 (Homo sapiens) (P53779 whole entry): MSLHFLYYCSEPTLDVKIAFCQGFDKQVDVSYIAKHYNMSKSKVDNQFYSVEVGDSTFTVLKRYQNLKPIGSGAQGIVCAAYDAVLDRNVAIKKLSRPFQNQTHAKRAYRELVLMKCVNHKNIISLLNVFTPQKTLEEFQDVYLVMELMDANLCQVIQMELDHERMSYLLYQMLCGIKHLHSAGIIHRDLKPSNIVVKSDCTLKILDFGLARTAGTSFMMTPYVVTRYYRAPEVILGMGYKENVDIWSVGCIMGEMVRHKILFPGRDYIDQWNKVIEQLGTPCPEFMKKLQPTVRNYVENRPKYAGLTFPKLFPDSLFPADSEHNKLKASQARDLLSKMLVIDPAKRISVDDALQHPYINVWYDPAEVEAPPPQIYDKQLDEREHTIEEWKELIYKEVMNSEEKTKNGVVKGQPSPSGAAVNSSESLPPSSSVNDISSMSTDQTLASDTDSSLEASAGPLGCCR

One may read the IC50 as the concentration at which inhibition is half-maximal. As for `O=C(O)CCCSc1ncnc2sc3c(c12)CCCC3`, the IC50 in assay [1] is more than 33 µM.

As to `O=C(O)c1ccc(CSc2ncnc3sc4c(c23)CCCC4)cc1`, the IC50 in [1] is more than 33 µM. For the compound `O=C(O)CSc1ncnc2sc(-c3ccccc3)cc12`, in [1], the IC50 was 1.25 µM. For the compound `CC(Sc1ncnc2sc3c(c12)CCCC3)C(=O)O` (stereo not given), the 50% inhibitory concentration (IC50) in [1] was found to be 17 µM. Take `Cc1ccc(-c2csc3ncnc(SCCC(=O)O)c23)cc1C`: in assay [1], the IC50 was 0.175 µM. Consider `Cc1cc2c(SCC(=O)O)ncnc2s1`, for which, in assay [1], the IC50 turned out to be 4 µM. Still for that read-out and setting: the same measure for `Cc1nc(SCCC(=O)O)c2c3c(sc2n1)CCCC3`: 15.8 µM. Consider `CCOc1ccc(-c2csc3ncnc(SCCC(=O)O)c23)cc1`, for which the Activity in assay [2] worked out at 99%; in [3], 115%; in assay [4], 48%; in assay [5] it was 100%; in assay [6], 76%; in assay [7], 115%. In addition, the Activity in assay [8] is 94%; in assay [9], 0.86%. Also, the concentration for half-maximal inhibition (IC50) in assay [1] amounted to 0.125 µM.

Consider `Cc1sc2ncnc(SCc3cccc(C(=O)O)c3)c2c1C`, for which, in assay [1], the half-inhibitory concentration (IC50) stood at 17.8 µM. In the case of `Cc1cc2c(SCCC(=O)O)ncnc2s1`, in assay [1], the IC50 worked out at 7 µM. By Ki is commonly meant the dissociation constant of the complex between target and ligand, obtained from inhibition or displacement. In the case of `Cc1ccc(-c2csc3ncnc(SCCC(=O)O)c23)cc1`, the Activity came out at 92% in [2]; 114% in [3]; 23% in assay [4]; 92% in [5]; 70% in assay [6]; 126% in assay [7]. In addition, the Activity in assay [8] amounted to 104%; in [9], 0.72%. The Ki in assay [10] came to 0.04 µM. The half-maximal inhibitory concentration (IC50) in [1] was 0.1 µM. Consider `CC(Sc1ncnc2scc(-c3ccccc3)c12)C(=O)O` (stereo not given), for which the half-inhibitory concentration (IC50) in assay [1] worked out at 23 µM. For the compound `CC1CCc2c(sc3ncnc(SC(C)C(=O)O)c23)C1` (stereo not given), the IC50 in assay [1] was 20 µM. Consider `CCC(Sc1ncnc2scc(-c3ccc(C)cc3)c12)C(=O)O` (stereo not given), for which the IC50 in assay [1] was more than 33 µM. In the case of `O=C(O)CSc1ncnc2scc(-c3ccccc3)c12`, the concentration for half-maximal inhibition (IC50) in assay [1] was 30 µM.

Take `Cc1nc(SCCC(=O)O)c2cc(-c3ccccc3)sc2n1`: the IC50 in assay [1] was 3.5 µM.

Regarding `Cc1sc2ncnc(SC(C)C(=O)O)c2c1C` (stereo not given), the IC50 in [1] was more than 33 µM.

Consider `CCC(Sc1ncnc2sc3c(c12)CCCC3)C(=O)O` (stereo not given), for which the IC50 in assay [1] is more than 33 µM. Turning to `O=C(O)CCSc1ncnc2scc(-c3ccc(F)cc3)c12`, in assay [1], the IC50 worked out at 1.2 µM. As for `O=C(O)CCSc1ncnc2scc(-c3ccc(Cl)cc3)c12`, in [1], the IC50 stood at 0.175 µM. Turning to `Cc1sc2ncnc(SCC(=O)O)c2c1-c1ccccc1`, the IC50 in [1] was more than 33 µM. For the compound `CC1CCc2c(sc3ncnc(SCC(=O)O)c23)C1` (stereo not given), the half-inhibitory concentration (IC50) in assay [1] was 1.78 µM. With `Cc1sc2ncnc(SCCC(=O)O)c2c1C`, the IC50 in [1] is 11.3 µM. As to `O=C(O)CSc1ncnc2scc(-c3ccc(Br)cc3)c12`, the half-inhibitory concentration (IC50) in assay [1] came to 14 µM. As to `CCC(Sc1ncnc2scc(-c3ccc(Cl)cc3)c12)C(=O)O` (stereo not given), the 50% inhibitory concentration (IC50) in [1] was more than 33 µM. For the compound `Cc1sc2ncnc(SCC(=O)O)c2c1C`, in [1], the half-inhibitory concentration (IC50) amounted to 17.8 µM. Still for that read-out and setting: with `Cc1ccc(-c2csc3ncnc(SC(C)C(=O)O)c23)cc1` (stereo not given) the figure was 31 µM; with `O=C(O)CSc1ncnc2scc(-c3ccc(Cl)cc3)c12`, 32 µM.
